Sampled rows, rich in hits. Any-hit rate of the full collection: about 2.5%.
HTRA1 inhibitor: HTRA1 serine protease inhibitors, primary screen, biochemical, fluorescence polarization, HTS | Q92743 | recombinant HTRA1, FP-rhodamine activity-based probe | inhibition, % at 5.96 µM | 340,000 tested, 0.5% active | AID 504803, 2011; in the data active means inhibition above about 36%;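 further: 0% = enzyme with DMSO and 100% = wells lacking enzyme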
SIAE inh: human SIAE inhibitors, primary screen, biochemical, fluorescence polarization, FP-Rh probe, 1536-well HTS | Sialate O-acetylesterase (Homo sapiens), Q9HAT2 | SIAE FP-Rh probe binding | inhibition, % at 9.66 µM | 370,000 tested, 0.69% active;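 active means inhibition above a cutoff: mean of compounds within the control limits plus 3 SD of those, cut at about 17% in these data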;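 further: 0% = plate median of compound wells and 100% = probe without SIAE protein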
Target sequence (Q9HAT2 whole entry, looked up): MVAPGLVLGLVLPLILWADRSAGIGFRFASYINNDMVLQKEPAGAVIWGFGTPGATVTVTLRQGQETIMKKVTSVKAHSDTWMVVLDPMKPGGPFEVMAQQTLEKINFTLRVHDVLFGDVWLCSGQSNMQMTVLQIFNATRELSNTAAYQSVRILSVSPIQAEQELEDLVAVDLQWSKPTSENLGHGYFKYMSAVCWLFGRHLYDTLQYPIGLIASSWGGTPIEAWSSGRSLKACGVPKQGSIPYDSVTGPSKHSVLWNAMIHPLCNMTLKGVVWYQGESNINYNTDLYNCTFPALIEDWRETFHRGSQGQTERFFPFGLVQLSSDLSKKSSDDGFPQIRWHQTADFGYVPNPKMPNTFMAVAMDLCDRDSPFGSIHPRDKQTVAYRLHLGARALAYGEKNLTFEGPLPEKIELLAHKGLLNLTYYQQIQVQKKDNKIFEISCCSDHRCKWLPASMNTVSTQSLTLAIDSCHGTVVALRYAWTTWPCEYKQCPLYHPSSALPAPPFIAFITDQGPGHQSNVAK
TCR CD3 inh: inhibitors of human TCR-CD3 interaction, primary screen, biochemical, fluorescence, TAMRA-labeled TCR probe | 360,000 tested, 0.37% active | T-cell receptor (TCR) | AID 651800, 2012 | inhibition, % at 9.4 µM; in the data active means inhibition above about 19%;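 further: recombinant mutant TCR 2C K166C tagged with TAMRA read by polarization; 0% = receptor in buffer alone and 100% = receptor with positive control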
mABHD4 FP: ABHD4 inhibitors, primary screen, biochemical, fluorescence polarization, mouse | 370,000 tested, 0.54% active | inhibition, % at 8.92 µM | purified mABHD4, FP-Rh probe fluorescence polarization;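 active means inhibition exceeding the mean over every tested compound plus 3 SD, cut at about 30% in these data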;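 further: 0% = plate median of compound wells and 100% = S159A mutant with DMSO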
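Test system: mABHD4 protein | Buffer or medium: HEPES pH 7.0 buffer, 150 mM NaCl, 0.01% Pluronic F-127 | Probe or stimulus: FP-Rh fluorescent activity-based probe, added after compound pre-incubation | Timing: Pre-incubation 45 min, probe exposure 60 min, at 25 °C | Technique: Fluorescence polarization, excitation 525 nm, emission 598 nm, BODIPY TMR filters | Repeats: Single well per compound (singlicate)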
PRMT1 FP inh: PRMT1 methyltransferase inhibitors, primary screen, biochemical, fluorescence polarization; 370,000 tested, 1.3% active; Protein arginine N-methyltransferase 1 (Homo sapiens), Q99873; inhibition, % at 2.79 µM; recombinant PRMT1, activity-based probe fluorescence polarization;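 active means inhibition above about 21% made by adding two undisclosed values, limit read from the data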
SIAE inh conf: human SIAE inhibitors, retest, confirmation, biochemical, fluorescence polarization, FP-Rh probe, triplicate | shares compounds with SIAE inh | SIAE FP-Rh activity-based probe | inhibition, % at 9.66 µM | 2,300 tested, 13% active;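 active means mean inhibition of the replicates above the hit cutoff set in the primary screen, cut at about 17% in these data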;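 further: 0% = SIAE with DMSO and probe and 100% = probe without SIAE; inhibitors lower polarization as more probe stays unbound to SIAE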
* hit, by the source's call; · = no result given.

SMILES	HTRA1 inhibitor	SIAE inh	TCR CD3 inh	mABHD4 FP	PRMT1 FP inh	SIAE inh conf
CCCCCCCCN1C(=O)N2Cc3cc(OC)ccc3C2CS1(=O)=O (centres undefined)	·	5.1	·	-2.8	0.6	·
Cc1c(CCNC=O)cc(C)c2c3c(oc12)CCCC3	-18.5	88.6*	-0.9	-0.5	-1.2	5.0
O=C(N/N=C/c1ccccc1O)c1ccc2c(c1)OCO2	18.4	-13.6	0.2	-12.1	3.4	·
CCn1c(SCC(=O)c2ccc(-c3ccccc3)cc2)nnc1-c1ccc(C(C)(C)C)cc1	·	1.7	·	7.2	0.8	·
Cc1ccc(S(=O)(=O)N2CCC(=O)N([C@H](CO)Cc3ccccc3)CC2)cc1	·	7.1	0.9	-1.8	-5.2	·
COc1ccc(-c2cc(-c3nnc4sc(-c5cccs5)nn34)[nH]n2)cc1	·	-17.4	·	-58.3	-0.4	·
Cc1c(O)ccc(/C(Cc2ccc3ccccc3n2)=N\O)c1O	19.4	51.9*	-3.8	-1.6	-2.2	42.2*
Cc1ccc(S(=O)(=O)N2CCCC2c2cccc3[nH]cc(C)c23)cc1 (centres undefined)	·	-2.2	·	1.0	1.2	·
CCOC(=O)N1CCN(C(=O)CSc2ncccn2)CC1	4.6	18.9*	3.3	3.3	-1.0	0.2
O=Cc1cc2ccccc2nc1SCc1ccc(Cl)cc1	-13.2	27.2*	-5.0	-13.8	0.9	-4.0
Cn1ncc(Br)c1N1C(=O)CCC1=O	·	19.8*	-3.2	-1.2	-4.4	1.9
C=CCc1cccc(CNc2nc3ccccc3n2CCC)c1O	-2.2	19.4*	-3.2	-4.3	1.7	11.0
CCOC(=O)c1c(C)[nH]c(C2=NNC(=Nc3ccc(OCC)cc3)SC2)c1C	25.1	28.0*	-2.4	10.6	10.0	0.9
COc1cc(-c2nc3ccccn3c2/N=C/c2ccc(F)cc2)ccc1O	-9.3	3.0	7.5	2.6	-4.7	·
COc1cc(/C=N\Nc2nc3ccccc3[nH]2)cc(OC)c1OC	2.3	12.9	-5.5	7.9	5.0	·
NC(=O)c1ncn([C@@H]2O[C@H](C(=O)N[C@H](Cc3c[nH]c4ccccc34)C(=O)N3CCN(C(=O)N4CCCCC4)CC3)[C@@H](O)[C@H]2O)n1	·	17.2*	3.0	-2.7	-1.5	8.2
COCc1nnc(NC(=O)C23CC4CC(CC(C4)C2)C3)s1	-3.7	17.5*	-3.5	-7.9	8.8	3.5
COC(=O)c1cccc(N2C(=O)C[C@](Sc3ccc(OC)cc3)(C(=O)N3CCOCC3)[C@H]2c2ccc(OC)cc2)c1	·	3.0	·	-16.3	0.4	·
COc1cccc(NC(=S)NN=C2CCC(C(C)(C)C)CC2)c1 (centres undefined)	-11.4	18.9*	0.5	3.0	2.0	2.0
O=C(NN1C(=O)/C(=C/c2ccc(O)c(O)c2)SC1=S)c1ccccc1	-56.3	-97.5	-64.9	-41.8	20.6	·
COC1=C(Br)C(=O)c2ncccc2C1=O	18.1	22.1*	2.6	10.8	1.7	-1.0
CCOC(=O)CC[C@@H]1CC[C@]2(CCCN(S(=O)(=O)C3CCCCC3)C2)O1	·	-1.3	·	0.7	-0.5	·
O=C(O)c1ccc(NCc2cccs2)cc1	6.1	17.9*	-2.4	-1.7	-0.8	-2.1
COc1cccc(Cn2cc(COC(=O)N3CCCC3)nn2)c1	·	1.6	·	-6.5	-1.2	·
CN(C)Cc1cn(-c2cccc(-c3noc4c3C(=O)N(CC(=O)N3CCOCC3)CC4)c2)nn1	·	-10.2	·	-0.6	-1.4	·
CC(C)Oc1ccc(Oc2ccc(C#C[C@H](C)N3C(=O)c4ccccc4C3=O)cc2)cn1	·	0.2	·	-5.0	-1.1	·

High-throughput results from PubChem BioAssay.
